Tests used:
[1] = target: Cyclin-dependent kinase 5/CDK5 activator 1 (Homo sapiens, UniProt Q00535); assay: Inhibition of human recombinant GST-tagged CDK5/p25 expressed in Escherichia coli using histone H1 as substrate and [gamma32P]ATP after 30 mins by scintillation counting
[2] = target: Glycogen synthase kinase-3 (Sus scrofa, UniProt B2LUN4+I6LNT8); assay: Inhibition of pig GSK3alpha/beta isolated from brain using YRRAAVPPSPSLSRHSSPHQpSEDEEE as substrate and [gamma32P]ATP after 30 mins by scintillation counting
Summary of the method: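 Assay run at 30 °C in one of two buffers: buffer A (Tris-HCl pH 7.5 with MgCl2, EGTA, DTT, heparin) or buffer B (Mops pH 7.2 with beta-glycerophosphate, EGTA, MgCl2, DTT, vanadate). Peptide substrate. Blank values subtracted and activity expressed as % of maximal, uninhibited activity. Controls with matching DMSO dilutions.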

[3] = Inhibition of pig CK1delta/epsilon isolated from brain using RRKHAAIGpSAYSITA as substrate and [gamma32P]ATP after 30 mins by scintillation counting; design: species or system Sus scrofa
[4] = target: Dual specificity tyrosine-phosphorylation-regulated kinase 1A (Rattus norvegicus, UniProt Q63470); assay: Inhibition of rat recombinant GST-tagged DYRK1A expressed in Escherichia coli using KKISGRLSPIMTEQ as substrate and [gamma32P]ATP after 30 mins by scintillation counting
Summary of the method: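 Rat DYRK1A, expressed in E. coli as a GST fusion and purified on glutathione-agarose. Blanks subtracted. Activity given as % of uninhibited maximum. DMSO dilution controls.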

[5] = target: Dual specificity protein kinase CLK1 (Homo sapiens, UniProt P49759); assay: Inhibition of human recombinant GST-tagged CLK1 expressed in Escherichia coli using GRSRSRSRSRSR as substrate and [gamma32P]ATP after 30 mins by scintillation counting
Sequence of Dual specificity protein kinase CLK1 (P49759 whole entry): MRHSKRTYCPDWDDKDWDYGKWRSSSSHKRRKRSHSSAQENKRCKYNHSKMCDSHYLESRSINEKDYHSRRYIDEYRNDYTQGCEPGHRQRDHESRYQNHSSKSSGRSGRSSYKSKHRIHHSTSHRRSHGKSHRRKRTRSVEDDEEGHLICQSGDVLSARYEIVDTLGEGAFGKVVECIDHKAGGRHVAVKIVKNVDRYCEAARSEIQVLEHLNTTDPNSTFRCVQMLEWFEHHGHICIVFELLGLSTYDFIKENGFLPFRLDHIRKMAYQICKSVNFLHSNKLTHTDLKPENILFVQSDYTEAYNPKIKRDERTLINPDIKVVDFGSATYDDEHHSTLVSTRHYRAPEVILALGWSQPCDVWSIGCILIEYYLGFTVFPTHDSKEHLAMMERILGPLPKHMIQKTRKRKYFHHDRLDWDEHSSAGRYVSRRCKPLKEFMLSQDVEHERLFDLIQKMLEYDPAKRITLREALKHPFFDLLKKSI

Sequence of Cyclin-dependent kinase 5/CDK5 activator 1 (Q00535 whole entry): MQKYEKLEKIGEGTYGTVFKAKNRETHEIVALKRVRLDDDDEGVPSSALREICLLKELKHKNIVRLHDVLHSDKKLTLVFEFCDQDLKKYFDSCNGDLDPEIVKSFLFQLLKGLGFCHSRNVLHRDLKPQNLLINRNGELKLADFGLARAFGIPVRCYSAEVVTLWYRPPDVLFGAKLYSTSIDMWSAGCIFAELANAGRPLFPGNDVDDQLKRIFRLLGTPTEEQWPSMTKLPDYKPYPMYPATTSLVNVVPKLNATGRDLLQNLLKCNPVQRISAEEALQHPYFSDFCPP
Sequence of Cyclin-dependent kinase 5/CDK5 activator 1 (Q15078 whole entry, further chain): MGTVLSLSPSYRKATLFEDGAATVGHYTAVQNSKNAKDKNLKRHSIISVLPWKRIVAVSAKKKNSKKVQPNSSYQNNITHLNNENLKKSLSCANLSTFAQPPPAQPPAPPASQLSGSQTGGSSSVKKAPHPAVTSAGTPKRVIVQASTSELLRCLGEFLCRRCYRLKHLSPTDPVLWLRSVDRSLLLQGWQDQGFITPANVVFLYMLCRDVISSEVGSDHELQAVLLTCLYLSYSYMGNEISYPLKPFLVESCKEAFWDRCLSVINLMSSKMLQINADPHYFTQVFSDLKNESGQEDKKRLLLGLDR

SMILES	IC50 [1] [µM]	IC50 [2] [µM]	IC50 [3] [µM]	IC50 [4] [µM]	IC50 [5] [µM]
Nc1ncnc2c1sc1ccccc12	5.2	> 10	0.79	5.1	–
c1ccc(Nc2ncnc3c2sc2ccccc23)cc1	> 10	> 10	> 10	> 10	–
COc1ccc(Nc2ncnc3c2sc2ccccc23)cc1	> 10	> 10	> 10	> 10	–
COc1ccc(Nc2ncnc3c2sc2ccccc23)cc1OC	> 10	> 10	> 10	3.7	–
COc1cc(Nc2ncnc3c2sc2ccccc23)cc(OC)c1	> 10	> 10	> 10	> 10	–
COc1cc(Nc2ncnc3c2sc2ccccc23)cc(OC)c1OC	> 10	> 10	> 10	> 10	–
c1ccc2c(c1)sc1c(Nc3ccc4c(c3)OCO4)ncnc12	> 10	> 10	> 10	> 10	–
c1ccc2c(c1)sc1c(Nc3ccc4c(c3)OCCO4)ncnc12	> 10	> 10	> 10	> 10	–
Fc1cc(Br)ccc1Nc1ncnc2c1sc1ccccc12	> 10	> 10	> 10	> 10	–
O=[N+]([O-])c1cc(Nc2ncnc3c2sc2ccccc23)ccc1O	> 10	> 10	> 10	> 10	–
c1ccc(Nc2ncnc3c2sc2ncccc23)cc1	> 10	> 10	0.18	> 10	4.5
COc1ccc(Nc2ncnc3c2sc2ncccc23)cc1	> 10	> 10	0.52	> 10	3.3
COc1ccc(Nc2ncnc3c2sc2ncccc23)cc1OC	> 10	> 10	> 10	2.9	3.4
COc1cc(Nc2ncnc3c2sc2ncccc23)cc(OC)c1	> 10	> 10	> 10	> 10	> 10
COc1cc(Nc2ncnc3c2sc2ncccc23)cc(OC)c1OC	> 10	> 10	> 10	> 10	> 10
c1cnc2sc3c(Nc4ccc5c(c4)OCO5)ncnc3c2c1	> 10	> 10	0.44	> 10	2.2
c1cnc2sc3c(Nc4ccc5c(c4)OCCO5)ncnc3c2c1	> 10	> 10	> 10	> 10	> 10
Fc1cc(Br)ccc1Nc1ncnc2c1sc1ncccc12	> 10	> 10	0.28	0.89	2.1
O=[N+]([O-])c1cc(Nc2ncnc3c2sc2ncccc23)ccc1O	> 10	> 10	> 10	> 10	> 10
Nc1ncnc2c1sc1cccnc12	> 10	> 10	1.8	6	5.2

SMILES	IC50 [1] [µM]	IC50 [2] [µM]	IC50 [3] [µM]	IC50 [4] [µM]	IC50 [5] [µM]
c1ccc(Nc2ncnc3c2sc2cccnc23)cc1	> 10	> 10	1.6	> 10	> 10
COc1ccc(Nc2ncnc3c2sc2cccnc23)cc1	> 10	> 10	> 10	> 10	> 10
COc1ccc(Nc2ncnc3c2sc2cccnc23)cc1OC	> 10	> 10	> 10	3.7	> 10
COc1cc(Nc2ncnc3c2sc2cccnc23)cc(OC)c1	> 10	> 10	> 10	> 10	> 10
COc1cc(Nc2ncnc3c2sc2cccnc23)cc(OC)c1OC	> 10	> 10	4.1	> 10	> 10
c1cnc2c(c1)sc1c(Nc3ccc4c(c3)OCO4)ncnc12	> 10	> 10	> 10	> 10	> 10
c1cnc2c(c1)sc1c(Nc3ccc4c(c3)OCCO4)ncnc12	> 10	> 10	> 10	> 10	> 10
Fc1cc(Br)ccc1Nc1ncnc2c1sc1cccnc12	> 10	> 10	11	7.3	> 10
O=[N+]([O-])c1cc(Nc2ncnc3c2sc2cccnc23)ccc1O	> 10	> 10	0.12	5.8	> 10
Nc1ncnc2c1sc1nccnc12	> 10	> 10	2.4	> 10	–
c1ccc(Nc2ncnc3c2sc2nccnc23)cc1	> 10	> 10	5	> 10	–
COc1ccc(Nc2ncnc3c2sc2nccnc23)cc1	> 10	> 10	> 10	> 10	–
COc1ccc(Nc2ncnc3c2sc2nccnc23)cc1OC	> 10	> 10	> 10	> 10	–
COc1cc(Nc2ncnc3c2sc2nccnc23)cc(OC)c1	> 10	> 10	7.8	> 10	–
COc1cc(Nc2ncnc3c2sc2nccnc23)cc(OC)c1OC	> 10	> 10	> 10	> 10	–
c1cnc2c(n1)sc1c(Nc3ccc4c(c3)OCO4)ncnc12	> 10	> 10	> 10	> 10	–
c1cnc2c(n1)sc1c(Nc3ccc4c(c3)OCCO4)ncnc12	> 10	> 10	> 10	> 10	–
Fc1cc(Br)ccc1Nc1ncnc2c1sc1nccnc12	> 10	> 10	> 10	> 10	–
O=[N+]([O-])c1cc(Nc2ncnc3c2sc2nccnc23)ccc1O	> 10	> 10	1.4	> 10	–
Nc1ncnc2c1sc1ncccc12	> 10	> 10	0.031	2.8	0.68

— ChEMBL document CHEMBL2150914, “Synthesis and biological evaluation of N-arylbenzo[b]thieno[3,2-d]pyrimidin-4-amines and their pyrido and pyrazino analogues as Ser/Thr kinase inhibitors” (Eur J Med Chem, 2012)
